Drawing on ChEMBL document CHEMBL1212703, “Identification of RIP1 kinase as a specific cellular target of necrostatins” (Nat Chem Biol, 2008), this text covers inhibition and EC50 for 16 compounds.

Structures are written as SMILES. Numbering of substitutions follows the chain as printed. pEC50: −log10 of the molar value. Active and inactive are the calls of the source. No cut-off for these calls is given here. Peptide text beside a SMILES is read from it. * marks the point of attachment. Cbz = O=C(OCc1ccccc1)*; CH2F = FC*

The pEC50 is −log10 of the EC50, conventionally taken in molar units.

Assay [1] deals with T1, Receptor-interacting serine/threonine-protein kinase 1 (Homo sapiens), Q13546 [K45M].
T1 sequence (whole entry): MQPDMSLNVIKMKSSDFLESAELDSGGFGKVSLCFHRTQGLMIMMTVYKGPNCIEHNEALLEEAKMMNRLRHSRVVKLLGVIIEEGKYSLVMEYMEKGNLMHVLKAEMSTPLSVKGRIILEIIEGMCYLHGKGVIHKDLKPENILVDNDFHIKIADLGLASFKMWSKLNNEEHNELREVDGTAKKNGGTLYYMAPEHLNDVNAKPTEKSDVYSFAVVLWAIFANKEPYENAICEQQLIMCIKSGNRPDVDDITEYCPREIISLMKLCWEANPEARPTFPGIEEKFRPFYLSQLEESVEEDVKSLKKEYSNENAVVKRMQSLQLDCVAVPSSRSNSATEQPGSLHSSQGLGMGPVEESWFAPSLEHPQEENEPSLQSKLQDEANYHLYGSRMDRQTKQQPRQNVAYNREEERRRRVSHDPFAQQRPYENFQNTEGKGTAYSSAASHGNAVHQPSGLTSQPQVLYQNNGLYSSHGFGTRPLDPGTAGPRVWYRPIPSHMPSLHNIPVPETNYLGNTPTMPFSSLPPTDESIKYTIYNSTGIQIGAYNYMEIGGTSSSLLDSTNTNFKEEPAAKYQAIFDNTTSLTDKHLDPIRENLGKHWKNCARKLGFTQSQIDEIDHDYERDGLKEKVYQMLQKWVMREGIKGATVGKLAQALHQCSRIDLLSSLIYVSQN
Briefly: Inhibition of human RIP1 K45M mutant autophosphorylation expressed in HEK293T cells. Type of assay: cell-based. As to conditions: HEK-293T.

Assay [2] shares this test system. Briefly: Inhibition of human RIP1 K45M mutant autophosphorylation expressed in Sf9 cells.
Assay [3] deals with Jurkat. Briefly: Inhibition of cellular necroptosis in TNFalpha treated FADD deficient human Jurkat cells. Type of assay: functional, cell-based.
Assay [4] has as its target T2, Receptor-interacting serine/threonine-protein kinase 1 (Homo sapiens) (UniProt Q13546).
T2 sequence (whole entry): T1 sequence (whole entry) with M45K
The experiment in a line: (§1) Inhibition of endogenous RIP1 autophosphorylation in human Jurkat cells. Format: cell-based. In outline: (§2)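 RIP1 immunoprecipitated from Jurkat cells and autophosphorylated in vitro across a titration of compound. Autophosphorylation quantified by phosphorimager; EC50 derived by nonlinear regression curve fitting. An aliquot of each reaction was blotted for RIP1 to check protein input.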

In assay [5] the test system is Jurkat. Briefly: Inhibition of TNF-alpha-induced NF-kappaB activation expressed in FADD deficient human Jurkat cells at 30 uM by luciferase reporter gene assay. Format: cell-based. In outline:
(§3)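 FADD-deficient Jurkat cells carrying a lentiviral NF-kB luciferase reporter, 2*10^4 cells/well, stimulated with 10 ng ml-1 human TNFα for 4 h with 30 µM compound. Luminescence read by Bright-Glo. Values given as fold luciferase increase over unstimulated cells; s.d. shown.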
For orientation: In a reporter assay the amount or activity of a reporter protein is the signal.

In assay [6] the test system is HEK-293T. Briefly: Inhibition of TNF-alpha-induced NF-kappaB activation expressed in HEK293T cells at 30 uM by luciferase reporter gene assay. Format: cell-based. In outline: (§4)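 293T cells, 1.2*10^6/well, cotransfected with pNFkB-Luc and pRSV-β-galactosidase control; 48 h later stimulated with 10 ng ml-1 human TNFα for 4 h with 30 µM compound. Luciferase (Bright-Glo) normalized to β-gal activity (ONPG, 30 °C, A420). Results expressed as fold over unstimulated cells; s.d. shown.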

Assay [7] addresses T3, Heat shock protein HSP90 (Homo sapiens) (UniProt P07900+P08238). The experiment in a line: Inhibition of to HSP90 in FADD deficient human Jurkat cells assessed as RIP protein degradation at 30 uM by Western blot. Format: cell-based. In outline:
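FADD-deficient Jurkat cells exposed to 30 µM compound for 16 hr; RIP1 levels then assessed by western blot against anti-RIP1, with tubulin as loading control.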
On the technique in general: A western blot detects proteins with antibodies after separation by electrophoresis.

Assay [8] concerns T1, Receptor-interacting serine/threonine-protein kinase 1 (Homo sapiens), Q13546 [K45M]. The experiment in a line: Inhibition of human RIP1 K45M mutant autophosphorylation expressed in FADD deficient human Jurkat cells at 10 to 30 uM. Format: cell-based.
The subject of assay [9] is T4, Receptor-interacting serine/threonine-protein kinase 1 (Homo sapiens), Q13546 [S161E].
T4 sequence (whole entry): T1 sequence (whole entry) with M45K, S161E
Briefly: Inhibition of human RIP1 S161E mutant autophosphorylation expressed in HEK293T cells at 10 to 30 uM. Type of assay: cell-based. As to conditions: HEK-293T.

The subject of assay [10] is Jurkat. Briefly: Inhibition of cellular necroptosis in TNFalpha treated […] human Jurkat cells expressing RIP1 S161E mutant at 30 uM. Type of assay: functional, cell-based.
The target of assay [11] is T3, Heat shock protein HSP90 (Homo sapiens). The experiment in a line: Inhibition of FITC-geldanamycin binding to HSP90 in human Jurkat cell lysates at 30 uM by fluorimetric assay. Format: cell-free.
Assay [12] has as its system Jurkat. Briefly: Inhibition of cellular necroptosis in TNFalpha treated FADD and RIP1 deficient human Jurkat cells at 30 uM. Format: functional, cell-based.
Assay [13] concerns HEK-293T. Briefly: Inhibition of TNF-alpha-induced NF-kappaB activation expressed in HEK293T cells by luciferase reporter gene assay. Format: cell-based. In outline:
as §4

Assay [14] relates to Jurkat. The experiment in a line: Inhibition of TNF-alpha-induced NF-kappaB activation expressed in FADD deficient human Jurkat cells by luciferase reporter gene assay. Format: cell-based. In outline:
as §3

Assay [15] relates to T1, Receptor-interacting serine/threonine-protein kinase 1 (Homo sapiens), Q13546 [K45M]. The experiment in a line: Inhibition of human RIP1 K45M mutant autophosphorylation expressed in Sf9 cells at 10 to 30 uM.
Assay [16] addresses Receptor-interacting serine/threonine-protein kinase 2 (Homo sapiens) (UniProt O43353). Briefly: Inhibition of human RIP2 autophosphorylation expressed in HEK293T cells. Format: cell-based. The conditions noted are these: HEK-293T. In outline: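 Myc-tagged RIP2 was transiently expressed in 293T cells, immunoprecipitated with anti-Myc antibody (clone 9E10), and used in an in vitro autophosphorylation kinase reaction with compound at the indicated concentrations, with DMSO as the vehicle.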

In assay [17] the test system is Jurkat. Briefly: Inhibition of cellular necroptosis in TNFalpha treated […] human Jurkat cells expressing RIP1 F162E mutant at 30 uM. Format: functional, cell-based.
In assay [18] the target is Receptor-interacting serine/threonine-protein kinase 3 (Homo sapiens) (UniProt Q9Y572). The experiment in a line: Inhibition of human RIP3 autophosphorylation expressed in HEK293T cells. Type of assay: cell-based. The conditions noted are these: HEK-293T.
The target of assay [19] is T5, Receptor-interacting serine/threonine-protein kinase 1 (Homo sapiens, UniProt Q13546).
T5 sequence (Q13546 whole entry): T1 sequence (whole entry) with M45K
The description is as §1. Format: cell-based. In outline: as §2

For assay [20], the system named is T4, Receptor-interacting serine/threonine-protein kinase 1 (Homo sapiens), Q13546 [S161E]. The conditions noted are these: HEK-293T, 100 uM.

Sequence of Receptor-interacting serine/threonine-protein kinase 2 (Homo sapiens) (O43353 whole entry): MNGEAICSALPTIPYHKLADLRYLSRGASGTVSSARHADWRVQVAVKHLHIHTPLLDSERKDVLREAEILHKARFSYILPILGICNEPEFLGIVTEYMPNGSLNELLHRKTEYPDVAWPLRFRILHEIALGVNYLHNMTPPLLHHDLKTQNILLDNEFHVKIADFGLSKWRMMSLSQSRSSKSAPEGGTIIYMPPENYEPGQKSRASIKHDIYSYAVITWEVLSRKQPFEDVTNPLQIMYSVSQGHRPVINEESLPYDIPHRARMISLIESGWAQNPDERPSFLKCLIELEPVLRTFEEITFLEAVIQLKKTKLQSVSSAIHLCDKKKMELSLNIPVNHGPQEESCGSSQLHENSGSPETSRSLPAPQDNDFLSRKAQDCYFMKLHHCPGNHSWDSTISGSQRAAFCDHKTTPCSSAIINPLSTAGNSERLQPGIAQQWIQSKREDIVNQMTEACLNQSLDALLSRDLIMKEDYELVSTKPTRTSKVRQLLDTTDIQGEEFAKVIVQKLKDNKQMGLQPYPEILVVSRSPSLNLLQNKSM
Sequence of Receptor-interacting serine/threonine-protein kinase 3 (Homo sapiens) (Q9Y572 whole entry, looked up): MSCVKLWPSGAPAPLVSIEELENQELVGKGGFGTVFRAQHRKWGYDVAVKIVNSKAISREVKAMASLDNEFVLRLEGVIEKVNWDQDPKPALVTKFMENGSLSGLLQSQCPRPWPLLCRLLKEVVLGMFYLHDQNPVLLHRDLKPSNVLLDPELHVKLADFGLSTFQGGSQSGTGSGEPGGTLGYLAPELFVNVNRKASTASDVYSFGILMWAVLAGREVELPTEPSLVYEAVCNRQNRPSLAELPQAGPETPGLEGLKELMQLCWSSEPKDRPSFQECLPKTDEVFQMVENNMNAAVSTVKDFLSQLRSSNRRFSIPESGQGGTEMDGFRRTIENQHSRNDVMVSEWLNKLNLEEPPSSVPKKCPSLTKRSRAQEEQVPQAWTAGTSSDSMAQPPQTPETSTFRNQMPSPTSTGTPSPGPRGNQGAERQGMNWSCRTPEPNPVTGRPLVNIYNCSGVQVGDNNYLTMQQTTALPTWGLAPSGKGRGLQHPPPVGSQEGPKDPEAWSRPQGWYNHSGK

Consider `O=C1NC(=S)NC1Cc1c[nH]c2ccccc12` (stereo not drawn), for which the inhibition result in assay [1], in [2] and in [4] was “inactive” throughout. Also, in [3], the negative-log EC50 (pEC50) is less than 4.00.
With `N#CCSc1nc2sc3c(c2c(=O)n1-c1ccccc1)CCCC3`, in assay [1], the inhibition entry was “inactive”. This compound also had a pEC50 in assay [3] of less than 4.00.
Turning to `CN1CC(Cc2c[nH]c3c(Cl)cccc23)NC1=O` (stereo not drawn), the pEC50 in [3] was less than 4.00.
`CN1C(=O)NC(Cc2c[nH]c3ccccc23)C1=O` (stereo not drawn): the inhibition result in assay [1] was “Active”.
For the compound `CN1C(=O)C(Cc2c[nH]c3ccccc23)N(C)C1=S` (stereo not drawn), the inhibition result in assay [1] was “inactive”. Moreover, the negative logarithm of the EC50 (pEC50) in [3] is 4.11.
Consider `COc1ccc([C@H]2[C@H]3CCc4ccccc4C3=NN2C(C)=O)cc1`, for which the inhibition result in assay [5], in [6], in [7] and in assay [11] was “inactive” each time. In addition, the inhibition entry in assay [1], in assay [8], in [2], in assay [9] and in assay [10] was “Active” in each case. In assay [3], this compound had a pEC50 of 6.54.
`C[C@@H]1C[C@@H]([C@H](O)CC2CC(=O)NC(=O)C2)C(=O)[C@@H](C)C1`: the inhibition result in assay [12] is “inactive”.
Still for that read-out and setting: the entry for `COC(=O)C[C@H](NC(=O)[C@H](C)NC(=O)[C@@H](NC(=O)OCc1ccccc1)C(C)C)C(=O)CF` (Cbz-Val-Ala-Asp(OMe)-CH2F) is “inactive”.
With `COC1=C2C[C@@H](C)C[C@H](OC)[C@H](O)[C@@H](C)/C=C(\C)[C@H](OC(N)=O)[C@@H](OC)/C=C\C=C(/C)C(=O)NC(=CC1=O)C2=O`, the inhibition result in assay [13] and in assay [14] was “Active” throughout. Moreover, the inhibition entry in assay [8] and in assay [15] was “inactive” each time.
For `CN1C(=O)C(Cc2c[nH]c3c(Cl)cccc23)NC1=S` (stereo not drawn), the inhibition entry in [1] was “Active”.
For `COc1ccc(-n2c(SCC#N)nc3sc4c(c3c2=O)CCCC4)cc1`, the inhibition result in assay [5], in assay [6], in assay [7], in assay [2] and in assay [11] was “inactive” in each case. Further, the inhibition result in assay [1] and in assay [8] was “Active” in each case.
As to `O=[N+]([O-])c1ccc(-c2nc(-c3ccc(F)cc3)c(-c3ccncc3)[nH]2)cc1`, in assay [16], the inhibition result is “Active”.
`CN1C(=O)C(Cc2cn(C)c3ccccc23)NC1=S` (stereo not drawn): in assay [1], the inhibition result was “inactive”. The compound also showed a pEC50 in assay [3] of 4.48.
On to `COc1ccc([C@H]2[C@H]3CCc4c(OC)cccc4C3=NN2C(C)=O)cc1`, for which the inhibition result in [1] is “inactive”. Besides, in assay [3], the pEC50 is less than 4.00.
With `CN1C(=O)C(Cc2c[nH]c3ccccc23)NC1=S` (stereo not drawn) [NECROSTATIN], the inhibition entry in [5], in assay [6], in assay [17], in [7], in assay [18] and in assay [10] was “inactive” throughout. In addition, the inhibition result in assay [16], in assay [20] and in [11] was “inactive” in each case. In addition, the inhibition entry in assay [1] was “Dose-dependent effect”. The inhibition result in assay [2] is “Active”. The same compound showed a pEC50 in assay [19] of 6.74.
Regarding `CN1C(=O)C(C)(Cc2c[nH]c3ccccc23)NC1=S` (stereo not drawn), in assay [1], the inhibition result was “inactive”. For the same compound, the negative-log EC50 (pEC50) in assay [3] is less than 4.00.
